WT yeast gro inh = growth inhibition of WT yeast, mitochondrial fusion screen | mitochondrial fusion phenotypic screen, WT strain | inhibition, % at 10 µM | 2.1% of 190,000 active; in the data active means inhibition above about 58%; tested in S. cerevisiae
RAM inhibit = yeast RAM network inhibition; inhibition, % at 50 µM; S. cerevisiae dse1pr::URA3 reporter, 5-FOA growth OD615, 2 d; analog-sensitive cbk1-as2 kinase mutant strain; 1.8% of 190,000 active;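 active means inhibition above a set limit, 3 SD over mean compound inhibition, cut at about 8.4% in these data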;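 further: inhibition rescues growth on 5-FOA so higher OD means more RAM inhibition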
Yeast lifespan up = extends the lifespan of yeast; S. cerevisiae growth with nicotinamide, OD615; deaD strain in restrictive glucose medium; inhibition of the nicotinamide effect, % at 10 µM; 0.68% of 130,000 active; AID 775;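 active means inhibition above a set limit, placed 3 SD over the median of all compounds, cut at about 26% in these data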
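Test system: DeaD-strain S. cerevisiae / Buffer or medium: restrictive glucose medium / Also added: nicotinamide 1.5 mM / Doses: one concentration, 10 µM, DMSO 0.25% / Schedule: 48 h at 30 °C / Signal: OD615 measurement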
Yeast growth inh = yeast BB579 growth reduction in restrictive medium; S. cerevisiae BB579 growth, OD615, 48 h; inhibition, % at 10 µM; 0.51% of 140,000 active; AID 804;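 active means inhibition above a set limit, 3 SD over the mean compound inhibition, cut at about 44% in these data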
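Detection: OD615 turbidity measurement; Material: Saccharomyces cerevisiae DeaD strain BB579, replicative lifespan model yeast; Timing: 48 h exposure, 30 °C; Doses: single 10 µM dose; Medium: CSMM-D restrictive synthetic medium containing dextrose (glucose); Controls: amphotericin B at 10 µg/mL as positive control.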
A number is an active result; – = inactive; · = no result shown. Hits are enriched below; roughly 4.3% of the tested compounds scored in any of these assays.

SMILES	WT yeast gro inh	RAM inhibit	Yeast lifespan up	Yeast growth inh
COc1cc2c(cc1OC)C(Nc1ccccc1)=NC(C)(C)C2	–	–	–	–
Nc1cccc2nc3ccccc3cc12	–	–	–	59
CC(C)[C@@H](C(=O)N1CCN(C(=O)OC(C)(C)C)CC1)n1cc(CCO)nn1	–	–	·	·
CCCC1CCC(c2ccc(C(=O)NN)cc2)CC1 (centres undefined)	84	–	–	–
CCOc1cc(Br)c(Br)c(C=Nc2ccc(NC(C)=O)cc2)c1O	–	–	49	–
Cc1ccc(NC(=O)CSc2nc3ccccc3c(=O)n2CCCC(=O)NCCCN2CCOCC2)cc1	–	–	·	·
Cc1c(C(=O)O)sc2nc(SCC(=O)Nc3ccc(S(=O)(=O)NC(C)(C)C)cc3)[nH]c(=O)c12	–	8.5	·	·
CCOC(=O)C1C(=O)NC(SCC(=O)Nc2nccs2)=C(C#N)C1c1ccccc1OCC (centres undefined)	–	–	27.0	–
FC(F)(F)c1cccc(CNc2ncccc2-c2nc3cc(Cl)ccc3o2)c1	–	8.5	–	–
CCc1ccc(S(=O)(=O)NCCc2csc(-c3ccccc3)n2)s1	–	8.5	–	–
Oc1ccc2ccccc2c1C=Nc1ccc(N2CCOCC2)cc1	–	–	49	–
COc1ccc(N(C)S(=O)(=O)c2cccc(C(=O)NC3CCCCC3C)c2)cc1 (centres undefined)	–	–	·	·
CCOC(=O)c1cnc2c(C(=O)OC)cccc2c1NCc1cccnc1	–	–	·	·
Cc1ccc(C(C)C)cc1OCC(=O)N/N=C/c1ccc2c(c1)OCCO2	77	–	–	–
CCc1cc2c(cc(C(=O)O)n2C)s1	–	–	–	58
COc1ccc(N2C(=O)CC(Sc3ccccc3C(=O)O)C2=O)c([N+](=O)[O-])c1 (centres undefined)	–	–	·	·
CCOC(=O)c1ccc(CSc2nnc(N)s2)cc1	–	–	–	–
S=C(NCc1ccc(Cl)cc1)NC1CCN(Cc2ccccc2)CC1	–	–	·	·
O=C(NC(=S)Nc1nc2ccccc2s1)c1ccco1	–	8.8	–	–
COc1ccc(/C=C/c2nc(-c3ccccc3O)n(-c3ccccc3)n2)cc1	–	–	–	–
Nc1nc(SCC(=O)Nc2ccccc2C(F)(F)F)[nH]c(=O)c1-c1ccccc1	–	–	·	·
Cc1nc2cc3ccccc3cc2c(=O)[nH]1	–	–	–	45
CCCN(CC1CC1)C(=S)Nc1ccccc1F	–	–	·	·
CN=c1scc(C)n1/N=C/c1cc(Br)c(O)c(Br)c1	–	10	·	·
COc1ccc(NC(=O)CN2C(=O)CSC(C)C2=O)cc1 (centres undefined)	–	–	·	·
SMILES	WT yeast gro inh	RAM inhibit	Yeast lifespan up	Yeast growth inh
Cc1ccc(S(=O)(=O)Nc2ccccc2CNc2ccc(Br)cn2)cc1	65	–	–	–
Cn1c(C(=O)N2CCN(c3cccc(C(F)(F)F)c3)CC2)cc2sccc21	72	–	–	–
COc1cccc(CNC(=S)NC2CC2)c1	–	–	·	·
O=C(O)CC(NC(=O)COc1ccccc1)c1cccc([N+](=O)[O-])c1 (centres undefined)	–	–	·	·
Fc1ccc(CSc2ccc3nnc(-c4cccnc4)n3n2)cc1	–	–	·	·
CCCN(CC(=O)Nc1ccc(Cl)cc1Cl)C(=O)/C=C/c1cccc([N+](=O)[O-])c1	–	–	–	–
N#C/C(=N\Nc1cccc([N+](=O)[O-])c1)C(=O)c1ccc(Br)cc1	67	–	·	·
Cc1ccccc1N1CCN(c2ncnc3scc(-c4cccs4)c23)CC1	65	–	–	–
CCCCCCOC(=O)Cc1c(C)nc(-c2ccccc2)[nH]c1=O	–	–	–	–
CC(C)CC(=O)Nc1ccc(C(=O)NNC(=S)NC(=O)C2CCCCC2)cc1	–	8.4	–	–
O=C(Nc1ccc(Br)cc1)c1cccn1-c1ncc(C(F)(F)F)cc1Cl	78	–	–	–
c1ccc(-c2csc(N3CCCCCC3)n2)cc1	–	–	–	–
O=C(O)CCC(=O)Nc1cccc(-c2csc(-c3ccccc3)n2)c1	–	–	·	·
Cc1ccc(NC(=O)Cn2nc(C)c(S(=O)(=O)N(C)C)c2C)cc1C	–	–	·	·
COC(=O)c1cc2occc2n1Cc1cccc(C)c1	–	–	·	·
C=CCNC(=S)N/N=C(\C)c1ccccn1	–	–	–	93.2
O=C(NNC(=O)C(c1ccccc1)c1ccccc1)c1ccccn1	–	–	29	–
CC(=O)Nc1ccccc1/C=C/c1ccc2c(C)cc(C)c(O)c2n1	77	–	–	–
CC(OC(=O)CCCN1C(=O)c2ccccc2C1=O)C(=O)Nc1ncc(Cl)cc1Cl (centres undefined)	–	–	30	–
COc1ccccc1C1CN(c2ccc(F)cc2F)N=C1c1cccs1 (centres undefined)	79	–	–	–
O=C(CCSCCc1ccccn1)Nc1ccccn1	–	–	–	–
